B1: Osa-1-4 twister ribozyme (parent)
chain: CCGCCUAACACUGCCAAUGCCGGUCCCAAGCCCGGAUAAAAGUGGAGGGGGCGG

We go through 167 variants from the RNAGym collection of RNA variant scans (doi:10.1002/anie.201605470).

This data set covers variants of B1. Nature of the data set: self-cleavage, relative activity (ratio to wild type); higher = more cleavage; co-transcriptional. Put shortly: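 A DNA template for a 54-nucleotide Oryza sativa twister ribozyme was synthesised with 97 % wild-type base and 1 % of each other base at the 48 positions downstream of the cleavage site. It was transcribed in vitro for 2 h at 37 °C, allowing co-transcriptional self-cleavage, then reverse-transcribed with a template-switching oligonucleotide, PCR-amplified and deep-sequenced. Cleavage status was scored from reads with or without upstream sequence. Relative activity is fraction cleaved normalised to wild type.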
As for A7G G23C, the self-cleavage came to 0.06.

In the case of A7G G23A, the self-cleavage was found to be 0.14.

Turning to A7G G23U, the self-cleavage turned out to be 0.04.

On to A7G G13U, for which the self-cleavage stood at 0.02.

Consider A7G G13C, for which the self-cleavage was determined as 0.03.

As to A7G G13A, the self-cleavage was found to be 0.06.

With A7G C33G, the self-cleavage stood at 0.03.

For A7G C33A, the self-cleavage is 0.07.

In the case of A7G C33U, the self-cleavage was found to be 0.13.

As to A7G C9A, the self-cleavage was determined as 0.11.

For A7G C9G, the self-cleavage worked out at 0.29.

For A7G C9U, the self-cleavage turned out to be 0.19.

As for A7G C27A, the self-cleavage came out at 0.07.

As to A7G C27U, the self-cleavage was determined as 0.1.

For the variant A7G C27G, the self-cleavage came out at 0.07.

With A7G G19A, the self-cleavage is 0.15.

On to A7G G19C, for which the self-cleavage turned out to be 0.06.

Consider A7G G19U, for which the self-cleavage was determined as 0.07.

A7C C52A: the self-cleavage came out at 0.06.

Turning to A7C C52U, the self-cleavage amounted to 0.06.

Regarding A7C C52G, the self-cleavage stood at 0.07.

Take A7G C26G: the self-cleavage is 0.19.

For the variant A7G C26U, the self-cleavage stood at 0.13.

In the case of A7G C26A, the self-cleavage came to 0.04.

On to A7G C31G, for which the self-cleavage worked out at 0.14.

Turning to A7G C31A, the self-cleavage worked out at 0.03.

Regarding A7G C31U, the self-cleavage was 0.09.

Turning to A7C G42U, the self-cleavage was found to be 0.02.

For A7C G42C, the self-cleavage amounted to 0.03.

As for A7C G42A, the self-cleavage stood at 0.04.

Take A7C G47A: the self-cleavage stood at 0.04.

On to A7C G47U, for which the self-cleavage stood at 0.03.

Take A7C G47C: the self-cleavage turned out to be 0.02.

In the case of A7G C25U, the self-cleavage was determined as 0.17.

As for A7G C25A, the self-cleavage amounted to 0.05.

As for A7G C25G, the self-cleavage was 0.06.

Regarding A7C C11U, the self-cleavage was found to be 0.05.

For the variant A7C C11A, the self-cleavage amounted to 0.06.

In the case of A7C C11G, the self-cleavage turned out to be 0.04.

In the case of A7C C31A, the self-cleavage stood at 0.01.

In the case of A7C C31U, the self-cleavage is 0.05.

Consider A7C C31G, for which the self-cleavage was 0.02.

Turning to A7G G22A, the self-cleavage was 0.18.

With A7G G22C, the self-cleavage was 0.08.

A7G G22U: the self-cleavage was determined as 0.1.

As for A7C G49A, the self-cleavage was found to be 0.02.

Turning to A7C G49C, the self-cleavage was found to be 0.01.

For A7C G49U, the self-cleavage came to 0.02.

As for A7C C21U, the self-cleavage stood at 0.04.

Consider A7C C21A, for which the self-cleavage came to 0.06.

As for A7C C21G, the self-cleavage is 0.01.

For the variant A7C C32A, the self-cleavage came to 0.04.

As to A7C C32U, the self-cleavage came to 0.02.

Turning to A7C C32G, the self-cleavage is 0.02.

On to A7C G30U, for which the self-cleavage is 0.01.

As to A7C G30C, the self-cleavage was determined as 0.01.

With A7C G30A, the self-cleavage worked out at 0.01.

As for A7C G45A, the self-cleavage stood at 0.03.

As for A7C G45C, the self-cleavage amounted to 0.01.

In the case of A7C G45U, the self-cleavage was 0.02.

As for A7C G50C, the self-cleavage came to 0.04.

Consider A7C G50A, for which the self-cleavage was 0.04.

In the case of A7C G50U, the self-cleavage came to 0.04.

As to A7C G34U, the self-cleavage was 0.05.

In the case of A7C G34C, the self-cleavage came out at 0.04.

A7C G34A: the self-cleavage worked out at 0.03.

As for A7C U18G, the self-cleavage came to 0.08.

Take A7C U18A: the self-cleavage is 0.04.

For the variant A7C U18C, the self-cleavage came out at 0.06.

With A7G C32U, the self-cleavage is 0.08.

In the case of A7G C32A, the self-cleavage worked out at 0.05.

As to A7G C32G, the self-cleavage was found to be 0.09.

In the case of A7G C52A, the self-cleavage is 0.29.

On to A7G C52U, for which the self-cleavage worked out at 0.55.

For the variant A7G C52G, the self-cleavage is 0.32.

As for A7C C33G, the self-cleavage came out at 0.02.

For the variant A7C C33A, the self-cleavage was 0.05.

As to A7C C33U, the self-cleavage is 0.04.

Consider A7G A8G, for which the self-cleavage was found to be 0.28.

In the case of A7G A8U, the self-cleavage is 0.1.

For the variant A7G A8C, the self-cleavage worked out at 0.1.

A7C G19C: the self-cleavage stood at 0.02.

Regarding A7C G19U, the self-cleavage is 0.03.

Turning to A7C G19A, the self-cleavage is 0.05.

A7C G53U: the self-cleavage amounted to 0.03.

For A7C G53C, the self-cleavage amounted to 0.01.

Turning to A7C G53A, the self-cleavage stood at 0.06.

Consider A7C C9G, for which the self-cleavage is 0.04.

For A7C C9A, the self-cleavage stood at 0.09.

In the case of A7C C9U, the self-cleavage worked out at 0.02.

Regarding A7G G30U, the self-cleavage was 0.05.

Take A7G G30A: the self-cleavage was 0.04.

Take A7G G30C: the self-cleavage was found to be 0.03.

On to A7C C26U, for which the self-cleavage was determined as 0.05.

For the variant A7C C26A, the self-cleavage is 0.03.

Turning to A7C C26G, the self-cleavage was 0.02.

Regarding A7C G48U, the self-cleavage is 0.01.

For the variant A7C G48A, the self-cleavage came to 0.02.

For the variant A7C G48C, the self-cleavage was 0.02.

Take A7C G54U: the self-cleavage worked out at 0.06.

Consider A7C G54C, for which the self-cleavage came to 0.05.

As for A7C G54A, the self-cleavage was 0.05.

Consider A7C G35U, for which the self-cleavage amounted to 0.05.

For the variant A7C G35A, the self-cleavage turned out to be 0.04.

With A7C G35C, the self-cleavage was 0.04.

On to A7C U43A, for which the self-cleavage came out at 0.06.

In the case of A7C U43C, the self-cleavage is 0.04.

As for A7C U43G, the self-cleavage stood at 0.06.

For the variant A7G C11G, the self-cleavage amounted to 0.1.

Consider A7G C11U, for which the self-cleavage was found to be 0.15.

In the case of A7G C11A, the self-cleavage stood at 0.13.

Consider A7C A8U, for which the self-cleavage was found to be 0.06.

As for A7C A8G, the self-cleavage was 0.05.

In the case of A7C A8C, the self-cleavage was determined as 0.07.

On to A7C G23A, for which the self-cleavage turned out to be 0.05.

As for A7C G23U, the self-cleavage worked out at 0.02.

As to A7C G23C, the self-cleavage was determined as 0.01.

On to A7C U24G, for which the self-cleavage came out at 0.01.

In the case of A7C U24A, the self-cleavage was determined as 0.04.

As for A7C U24C, the self-cleavage was 0.03.

Consider A7C C25G, for which the self-cleavage amounted to 0.02.

As to A7C C25U, the self-cleavage is 0.04.

As for A7C C25A, the self-cleavage came to 0.05.

Consider A7C U12G, for which the self-cleavage is 0.09.

In the case of A7C U12C, the self-cleavage turned out to be 0.04.

As for A7C U12A, the self-cleavage was found to be 0.05.

On to A7G C15U, for which the self-cleavage was found to be 0.09.

Take A7G C15G: the self-cleavage is 0.27.

As for A7G C15A, the self-cleavage turned out to be 0.12.

As to A7C G51C, the self-cleavage was 0.02.

In the case of A7C G51A, the self-cleavage amounted to 0.04.

With A7C G51U, the self-cleavage was 0.03.

As for A7G, the self-cleavage amounted to 0.49.

With A7C, the self-cleavage was 0.04.

Consider A7C G22U, for which the self-cleavage stood at 0.04.

With A7C G22C, the self-cleavage is 0.02.

Consider A7C G22A, for which the self-cleavage is 0.07.

As to A7C G44A, the self-cleavage was 0.05.

Take A7C G44U: the self-cleavage came to 0.05.

Turning to A7C G44C, the self-cleavage worked out at 0.05.

With A7G C20U, the self-cleavage came to 0.43.

On to A7G C20G, for which the self-cleavage amounted to 0.11.

As to A7G C20A, the self-cleavage is 0.5.

Regarding A7C C27A, the self-cleavage came to 0.06.

With A7C C27G, the self-cleavage was found to be 0.02.

A7C C27U: the self-cleavage is 0.03.

A7C C20U: the self-cleavage was determined as 0.06.

Turning to A7C C20G, the self-cleavage is 0.01.

Regarding A7C C20A, the self-cleavage amounted to 0.06.

As for A7C U37C, the self-cleavage turned out to be 0.06.

For the variant A7C U37G, the self-cleavage came out at 0.07.

Turning to A7C U37A, the self-cleavage amounted to 0.02.

As for A7C C15A, the self-cleavage was found to be 0.04.

On to A7C C15G, for which the self-cleavage was 0.07.

Regarding A7C C15U, the self-cleavage was determined as 0.04.

For the variant A7G C21U, the self-cleavage amounted to 0.23.

Turning to A7G C21A, the self-cleavage was 0.1.

A7G C21G: the self-cleavage is 0.03.

For A7C G13U, the self-cleavage worked out at 0.01.

For A7C G13A, the self-cleavage worked out at 0.02.

As for A7C G13C, the self-cleavage turned out to be 0.02.

Regarding A7G C14A, the self-cleavage is 0.04.

A7G C14U: the self-cleavage came to 0.1.

On to A7G C14G, for which the self-cleavage amounted to 0.32.

For A7C C14U, the self-cleavage is 0.04.

Turning to A7C C14A, the self-cleavage was found to be 0.04.

For A7C C14G, the self-cleavage was 0.03.
